Experimental data collected from several papers.
Protocols differ between the studies behind these lines.
Target: Tyrosine-protein kinase SYK (SYK, Homo sapiens, UniProt P43405)

COc1ccc(COc2ccc(Cc3cnc(N)nc3N)cc2OC)cc1 — remaining signal (cell-free assay; 0.5 µM): 89%
Oc1cccc(-c2nc(N3CCOCC3)c3oc4ncccc4c3n2)c1 — remaining activity (enzyme activity; inhibitor; 10 µM): 69%
Cc1ccc(Nc2nccc(N(C)c3ccc4c(C)n(C)nc4c3)n2)cc1S(N)(=O)=O — inhibition (enzyme activity; inhibitor; 0.3 µM): 21%
CNc1cccc2cc(C(=O)Nc3ccc(C(=O)O)cc3)c(=O)[nH]c12 — inhibition (enzyme activity; inhibitor; 10 µM): 4%
O=C(N1CCS(=O)(=O)CC1)N1C[C@H](c2ccc(OC(F)(F)F)cc2)C[C@H](c2nc(C3CC3)no2)C1 — remaining binding (cell-free assay; competition with immobilised ligand; 1 µM): 100%
COc1cc2ncnc(Nc3ccc(Oc4ccccc4)c(C)c3C)c2cc1OC — inhibition (enzyme activity; inhibitor; 1 µM): 4%
Cn1cc(Cl)c2c(Oc3c(F)cc(Nc4cc(Cl)nc(N)n4)cc3F)ccnc21 — remaining binding (cell-free assay; competition with immobilised ligand; 0.1 µM): 100%
c1nc2c(Nc3ccc4c(c3)OCCO4)nc(Nc3ccc4c(c3)OCCO4)nc2[nH]1 — activity vs control (enzyme activity; inhibitor; 10 µM): 2%
C[C@H](c1ccnc(Nc2nc3ccc(-c4cc(N(C)C)ncn4)cc3[nH]2)c1)N1CCN(C(=O)CC(F)(F)F)CC1 — remaining binding (binding; competition with immobilised ligand; 0.1 µM): 31%
C=CC(=O)Nc1cc(Nc2nccc(Nc3cc(Cl)c(F)cc3C(C)(C)O)n2)c(OC)cc1N1CC[C@@H](N(C)C)C1 — inhibition (enzyme activity; inhibitor; 1 µM): 14%
O=C1NC(=O)c2cc(Nc3ccc(F)cc3)c(Nc3ccc(F)cc3)cc21 — remaining signal (cell-free assay; 0.5 µM): 98.8%
FC(F)c1nc2ccccc2n1-c1nc(N2CCOCC2)nc(N2CCOCC2)n1 — remaining activity (enzyme activity; inhibitor; 10 µM): 85%
CS(=O)(=O)Nc1cccc(-c2csc(NC(=O)CSc3nc4nccnc4c(=O)n3CCc3ccccc3)n2)c1 — inhibition (enzyme activity; inhibitor; 10 µM): -1%
Cc1cc(NC(=O)c2cccc3cc(-c4cccc5[nH]nc(N)c45)ccc23)ccc1F — activity vs control (enzyme activity; inhibitor; 0.1 µM): 109%
Nc1nc(NC2CCCCC2)sc1C(=O)c1ccccc1 — remaining activity (enzyme activity; inhibitor; 10 µM): 91%
Cc1sc(C(=O)NC2COC2)cc1-n1cc(NC(=O)Nc2c(F)cccc2Cl)cn1 — remaining activity (enzyme activity; inhibitor; 10 µM): 88.5%
CC(C)(C)c1nc(-c2cccc(NS(=O)(=O)c3c(F)cccc3F)c2F)c(-c2ccnc(N)n2)s1 — remaining activity (enzyme activity; inhibitor; radiometric; 1 µM): 111%
COc1cc(Nc2cnc(C#N)c(O[C@H](C)CN(C)C)n2)ncc1-c1cnn(C)c1 — remaining activity (enzyme activity; inhibitor; radiometric; 10 µM): 63%
CNC(=O)c1cc(Oc2ccc(NC(=O)Nc3ccc(Cl)c(C(F)(F)F)c3)cc2)ccn1 — inhibition (enzyme activity; inhibitor; 0.3 µM): 3%
CS(=O)(=O)N1CCCC(NC(=O)[C@H](CCC2CCCCC2)NC(=O)c2ccc(CNc3ncnc4c3nnn4-c3ccccc3)cc2)C1 (some centres unmarked) — remaining binding (cell-free assay; competition with immobilised ligand; 0.1 µM): 88%
Cc1cnc(NC2CCOCC2)nc1-n1cnc(C(=O)NC(CN)c2cc(F)cc(Cl)c2)c1 (centres unmarked) — remaining activity (enzyme activity; inhibitor; radiometric; 1 µM): 94%
O=C(O)[C@H]1[C@H](Cn2nnc3ccccc3c2=O)CC[C@@H]1C(=O)c1ccc(OCCC2CCOCC2)cc1 — remaining binding (cell-free assay; competition with immobilised ligand; 1 µM): 76%
CC/C(=N\NC(=O)NCc1cccc(O)c1)c1ccc(O)c(C)c1O — inhibition (enzyme activity; inhibitor; 0.1 µM): 3.3%
N#CCCc1ccc2c(c1)-c1[nH]c3ccc([N+](=O)[O-])cc3c1CC(=O)N2 — remaining signal (cell-free assay; 0.5 µM): 58%
CCCOc1ccc([C@H]2[C@H](C(=O)O)[C@@H](c3ccc4c(c3)OCO4)CN2CC(=O)Nc2c(CC)cccc2CC)cc1 — remaining binding (cell-free assay; competition with immobilised ligand; 1 µM): 100%
FC(F)(F)Oc1cccc(-c2cnc3ccc(-c4ccncc4)nn23)c1 — activity vs control (enzyme activity; inhibitor; radiometric; 5 µM): 72%
Cc1ccc(C(=O)Nc2ccc(CN3CCN(C)CC3)c(C(F)(F)F)c2)cc1C#Cc1cnc2cccnn12 — remaining activity (enzyme activity; inhibitor; 23.5 nM): 99%
CN(c1ncccc1CNc1nc(Nc2ccc3c(c2)CC(=O)N3)ncc1C(F)(F)F)S(C)(=O)=O — inhibition (enzyme activity; inhibitor; 1 µM): 91.7%
CC(C)CC(=O)N1CCc2nc(-c3ccc(Br)cc3)nc(N(C)Cc3ccccc3)c2C1 — remaining binding (cell-free assay; competition with immobilised ligand; 0.1 µM): 100%
Nc1nc(Nc2ccccc2)sc1C(=O)c1c(F)cccc1F — remaining activity (enzyme activity; inhibitor; 10 µM): 37%
Cc1c(NC(=O)c2cc(C(N)=O)nc3cc(F)ccc23)c(C(F)(F)F)nn1Cc1ccc(C#N)cc1 — remaining binding (cell-free assay; competition with immobilised ligand; 1 µM): 95%
CN(C)C1CCN(CC#Cc2nn(C3CCCC3)c3nc(NCc4ccccc4)ncc23)C1 (centres unmarked) — inhibition (enzyme activity; inhibitor; FRET; 0.1 µM): 2%
